Activity calls are given as the source filed them. The rule behind the calls is not given here.
What was measured:
[1] = biological target: T1, 5-hydroxytryptamine receptor 1A (Rattus norvegicus, UniProt P19327); test: Binding affinity of compound against 5-hydroxytryptamine 1A receptor binding site using radioligand [3H]8-OH-DPAT
T1 sequence (P19327 whole entry): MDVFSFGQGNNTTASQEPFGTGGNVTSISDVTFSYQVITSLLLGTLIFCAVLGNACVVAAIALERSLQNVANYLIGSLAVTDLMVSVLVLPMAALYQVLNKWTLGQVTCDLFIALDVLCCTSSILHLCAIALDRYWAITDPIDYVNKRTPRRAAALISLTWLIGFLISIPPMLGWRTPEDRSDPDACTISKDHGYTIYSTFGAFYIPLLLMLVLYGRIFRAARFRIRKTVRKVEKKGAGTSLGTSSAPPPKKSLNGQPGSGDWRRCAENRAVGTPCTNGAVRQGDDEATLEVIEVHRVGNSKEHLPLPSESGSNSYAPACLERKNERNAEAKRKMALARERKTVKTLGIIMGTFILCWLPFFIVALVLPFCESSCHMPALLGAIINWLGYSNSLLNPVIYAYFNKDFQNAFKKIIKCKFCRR

Felis catus [2] = test: Minimum effective dose administered intravenously for decrease in arterial pressure in cat heart; type: functional; conditions: Artery, iv, read-out: MED
In short: (§1)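 Cats anesthetized with pentobarbital sodium (30 mg/kg ip), intubated and ventilated, with bilateral vagotomy and atropine sulfate 200 μg/kg. Compound given iv via femoral vein, doses up to 1 mg/kg. Femoral arterial pressure and heart rate were recorded continuously. The right postganglionic cardioaccelerator nerve was stimulated at 2 Hz, 5 ms, 20 V.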

Rattus norvegicus [3] = species on record: Rattus norvegicus; test: Ability of compound to induce behavioral changes in rat; type: functional; conditions: read-out: MED
In short: (§2)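 Rats dosed subcutaneously and observed for locomotor activity and serotonin syndrome signs (flat body posture, forepaw extension and padding, abducted hindlimbs, forebody tremor). Antagonism was tested by giving the compound 15 min before subcutaneous 8-OH-DPAT.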

D(2) dopamine receptor = D(2) dopamine receptor (Rattus norvegicus, UniProt P61169); test: Binding affinity of compound against Dopamine receptor D2 binding site using radioligand [3H]spiperone
Chain of D(2) dopamine receptor (P61169 whole entry): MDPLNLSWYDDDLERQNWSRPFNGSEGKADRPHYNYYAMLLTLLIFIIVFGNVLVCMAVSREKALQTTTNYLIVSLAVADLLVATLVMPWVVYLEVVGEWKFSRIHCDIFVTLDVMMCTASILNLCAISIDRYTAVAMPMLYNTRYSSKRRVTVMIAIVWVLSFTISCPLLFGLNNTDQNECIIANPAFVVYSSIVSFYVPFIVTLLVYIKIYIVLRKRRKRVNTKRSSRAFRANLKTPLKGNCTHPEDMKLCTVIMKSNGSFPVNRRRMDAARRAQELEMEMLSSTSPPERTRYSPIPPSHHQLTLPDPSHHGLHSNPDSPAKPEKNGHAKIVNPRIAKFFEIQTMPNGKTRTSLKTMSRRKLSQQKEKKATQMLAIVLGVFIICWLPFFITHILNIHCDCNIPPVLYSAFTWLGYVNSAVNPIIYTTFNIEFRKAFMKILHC

Felis catus [4] = test: Minimum effective dose administered intravenously for decrease in heart rate in cat; type: functional; conditions: iv, read-out: MED; in short: as §1
Rattus norvegicus [5] = species on record: Rattus norvegicus; test: Ability of compound to induce behavioral changes in rat; Not active; type: functional, organism-based; in short: as §2

| SMILES | Ki [1] [nM] | minimal effective dose (Felis catus [2]) [mg/kg] | minimal effective dose (Rattus norvegicus [3]) [mg/kg] | Ki (D(2) dopamine receptor) [nM] | minimal effective dose (Felis catus [4]) [mg/kg] | MED (Rattus norvegicus [5]) |
| --- | --- | --- | --- | --- | --- | --- |
| COc1ccc(OC)c2c1C[C@@H]1c3c(cccc3-2)CCN1C | 8.6 | > 1 | 5 | 210 | > 1 | – |
| CCCN1CCc2cccc3c2[C@H]1Cc1c(OC)ccc(OC)c1-3 | 240 | > 1 | – | 770 | > 1 | inactive |
| CN1CCc2cccc3c2[C@H]1Cc1ccc(O)c(O)c1-3 [APOMORPHINE] | – | 0.01 | 1 | – | 0.01 | – |
| CCCN(CCC)C1CCc2cccc(O)c2C1 (stereo not drawn) [8-OH-DPAT] | – | 0.01 | 0.5 | 3500 | 0.01 | – |
| O=C(CCCN1CCC2(CC1)C(=O)NCN2c1ccccc1)c1ccc(F)cc1 [SPIPERONE] | 30 | – | – | – | – | – |

Source: ChEMBL document CHEMBL1124569, “5-HT1A-receptor antagonism: N-alkyl derivatives of (R)-(-)-8,11-dimethoxynoraporphine” (J Med Chem, 1989)
